Screens as filed in PubChem.
F508del corr: CFTR F508del correction in bronchial cells; CFBE cells, YFP halide quenching; stimulated with forskolin plus potentiator P3; % fluorescence drop versus neutral controls; activity (quench increase), % at 7.58 µM; actives 0.36% (n = 350,000); AID 720511;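 active = mean added fluorescence quench of at least 8% versus neutral control, with both replicates also reaching 8%; inconclusive = only one of the mean or replicate conditions met; inactive = mean below 8% and not both replicates reaching 8%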;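 also: cells transiently co-express mutant CFTR-F508del with the halide-sensitive YFP; corrector assay measuring rescue of mutant channel to the surface after 24 h compound exposure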
C2C12 statin: suppressors of simvastatin-induced myotoxicity in C2C12 myotubes; rescue of ATP level, % at 7.49 µM; ATP luminescence, 48 h; scaled: DMSO 0, geranylgeraniol control 100; actives 0.78% (n = 330,000);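 active = mean ATP rescue above about 67%, or every replicate alone reaching that limit, limit read from the data, passing the limit was not always enough; inconclusive = no clear call, values can overlap the other calls; inactive = mean under the limit and some replicate under it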;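 also: myotubes were challenged with 10 µM simvastatin during compound exposure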
ERp5 block: ERp5 (human) disulfide isomerase inhibition; Q15084; ERp5 insulin aggregation, absorbance 650 nm, 90 min; inhibition, % at 9.99 µM; actives 0.05% (n = 350,000); AID 651711;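 active = mean replicate inhibition above about 25%, with every replicate also reaching it, limit read from the data, passing the limit was not always enough; inconclusive = only one of those two criteria met; inactive = neither criterion met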
Target sequence (Q15084 whole entry, looked up): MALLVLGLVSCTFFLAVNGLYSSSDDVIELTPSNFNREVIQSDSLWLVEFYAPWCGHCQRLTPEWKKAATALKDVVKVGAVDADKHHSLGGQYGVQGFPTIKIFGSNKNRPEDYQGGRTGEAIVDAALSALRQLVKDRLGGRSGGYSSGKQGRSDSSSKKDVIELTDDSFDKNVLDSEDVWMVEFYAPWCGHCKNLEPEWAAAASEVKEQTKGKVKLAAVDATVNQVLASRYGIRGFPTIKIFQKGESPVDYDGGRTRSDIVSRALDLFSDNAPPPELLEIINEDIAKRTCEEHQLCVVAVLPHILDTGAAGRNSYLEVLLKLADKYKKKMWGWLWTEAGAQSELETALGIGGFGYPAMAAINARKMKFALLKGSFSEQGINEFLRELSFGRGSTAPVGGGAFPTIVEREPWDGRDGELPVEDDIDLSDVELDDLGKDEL
Cneo AK release: Cryptococcus neoformans lysis via adenylate kinase release. C. neoformans lysis, adenylate kinase release luminescence, 4 h; normalised: neutral wells 0, clomiphene wells 100. lysis activity, % at 15 µM. actives 0.2% (n = 360,000). AID 651654;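 active = mean lysis activity across replicates of at least 80%, whatever share of replicates individually reach that level; inactive = mean lysis activity below 80%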
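read-out = cell lysis signal | test system = log-phase Cryptococcus neoformans yeast cells | input = cells at 5 × 10^6 per mL | medium = fresh YPD growth medium | signal = luminescent adenylate kinase detection reagent | timing = 4 h at 37 °C static, read 1 h later | dosing = single dose | controls = Clomiphene as positive lysis control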
PDI inh: inhibitors of human protein disulfide isomerase. P07237. PDI insulin aggregation turbidity, A650, 90 min. inhibition, % at 10 µM. actives 0.052% (n = 350,000);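 active = mean inhibition across replicates of 30% or more, whatever share of single replicates reach that level; inconclusive = mean inhibition below 30% while every single replicate reaches 30%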
DENV2 CPE rescue: inhibitors of DENV2 cytopathic effect. DENV2-infected cells, cytopathic effect rescue, plate reader. CPE inhibition, % at 9.99 µM. actives 1.7% (n = 350,000). AID 651640; in the data active = CPE inhibition above about 20%, passing the limit was not always enough; inconclusive = no clear call, values can overlap the other calls; tested in BHK-21 cells;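 also: 0% = median of neutral control wells and 100% = median of positive control wells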
Starred values were filed as active, the others as inactive; ? = inconclusive; . = no result given. Most compounds without a hit are left out; they make up all but 2.3% or so of the library.

SMILES	F508del corr	C2C12 statin	ERp5 block	Cneo AK release	PDI inh	DENV2 CPE rescue
CCOC(=O)[C@]12Cc3ccc(C)cc3[C@H]1N(C1CCCCC1)C(=O)c1cc(OC)ccc12	20.0*	.	1.6	.	.	55.2*
Cc1cccc(S(=O)(=O)N2[C@@H]3Cn4c(ccc(-c5ccncc5)c4=O)[C@H]2[C@@H](C(=O)O)[C@@H]3CO)c1	1.5	-3.7	-9.8	1.6	.	?
O=C(O)[C@H]1[C@H](CO)[C@H]2Cn3c(ccc(-c4ccccc4)c3=O)[C@@H]1N2CC1CCCCC1	-3.2	15.0	-0.2	-1.9	.	-0.2
CC(C)n1nnnc1CN1CCN(C)CC1	.	99.1*	.	-0.3	22.3	.
O=P(Oc1ccc(Cl)cc1)(N1CC1)N1CC1	-3.3	2.0	8.7	3.8	-1.3	-6.7
COC(=O)[C@H]1[C@H](CO)[C@H]2Cn3c(ccc(-c4ccc(F)cc4)c3=O)[C@@H]1N2Cc1ccccc1	-1.2	60.5	6.6	1.5	.	-6.1
CCOC(=O)[C@]12Cc3ccc(C)cc3[C@H]1N(C1CCCCC1)C(=O)c1ccccc12	-3.1	.	0.3	.	.	3.5
CCC(=Nc1ccc2c(c1)CCC2)c1c(O)n(C)c(=O)n(C)c1=O	.	111.8*	.	-0.8	-10.9	.
COc1ccc(CC2C(=O)NC(C)C(=O)N(C)C3C(=O)N(C)C(Cc4ccc(O)c(c4)Oc4ccc(cc4)C3O)C(=O)NC(C)C(=O)NC(C)C(=O)N2C)cc1 (stereo not drawn)	-0.6	.	2.9	.	-50.2	106.7*
N#Cc1cccc(-c2ccc([C@H]3[C@H]4CN(C(=O)Cc5ccccc5)CCCCN4[C@H]3CO)cc2)c1	-2.8	.	7.3	0.1	.	8.7
O=C(NCCN1CCC2(CC1)C(=O)NCN2c1ccccc1)c1ccccc1F	-0.5	.	-4.0	.	.	30.8*
C=CCCC1(C2=CCCCC2)C(=O)NC(=O)NC1=O	1.2	.	-5.8	.	4.6	26.6*
